Data reported in PMC8179660 (Chemical Science, 2021).

Target: T1, p300 (Homo sapiens, UniProt Q09472)
T1 sequence (Q09472 1284-1673 limits assumed): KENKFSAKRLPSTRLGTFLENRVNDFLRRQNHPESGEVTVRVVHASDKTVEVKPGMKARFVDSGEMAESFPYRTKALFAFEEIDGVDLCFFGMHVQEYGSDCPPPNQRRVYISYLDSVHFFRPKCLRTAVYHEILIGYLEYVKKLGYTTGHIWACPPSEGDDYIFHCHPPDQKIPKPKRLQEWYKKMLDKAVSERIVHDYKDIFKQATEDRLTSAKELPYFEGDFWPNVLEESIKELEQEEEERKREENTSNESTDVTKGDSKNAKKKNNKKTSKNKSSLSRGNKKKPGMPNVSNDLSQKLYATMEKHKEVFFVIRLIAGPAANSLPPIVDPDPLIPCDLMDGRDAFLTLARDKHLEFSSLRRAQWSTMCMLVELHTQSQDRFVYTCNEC
Test: radioactive acetyltransferase activity-based IC50 assay
Assay type: biochemical
How it was run: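 Test compounds came from a DNA-encoded peptide macrocycle library affinity selection against p300 using a poly-His/Ni-NTA magnetic bead binding system. They were resynthesized off-DNA, without the DNA tag, and tested for p300 inhibition in a radioactive acetyltransferase activity assay to derive IC50.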

- IC50: 5.2 µM
SMILES: CC(C)C[C@H]1NC(=O)[C@@H](NC(=O)CCc2cccc([N+](=O)[O-])c2)Cc2ccc(cc2)SC[C@@H](C(N)=O)NC(=O)CC2(CCCCC2)CNC1=O [Compound 33-C]
